≈ marks a conversion by molar mass, not a printed value. Calls of active or inactive are those of the source. The rule behind the calls is not given here.
Legend:
Pseudomonas aeruginosa = assay: Antibacterial activity against Pseudomonas aeruginosa after 24 hrs by agar cup diffusion method; type: functional
In short: (§1)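 Nutrient agar seeded with culture, poured 3–4 mm; six 10 mm cups per plate, one as DMF solvent control. Compounds dissolved in DMF (stock 1 mg/mL), two-fold serial dilutions 32–512 µg/mL, 0.1 mL per cup. Incubation 24 h at 37 °C; inhibition zone diameter read in mm. MIC taken as intercept of log concentration versus zone diameter plot; ciprofloxacin reference.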

[1] = Nitric oxide release in phosphate buffer at pH 7.4 after 1 hr by Griess diazotization reaction method in presence of L-cysteine; parameters: concentration or dose not given beside the values
In short: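 Incubation in pH 7.4 phosphate buffer with L-cysteine for 1 h at 37 °C. Then 1 mL of mixture treated with Griess reagent (sulfanilamide, N-naphthylethylenediamine, phosphoric acid); absorbance read at 540 nm after 25 min. Nitrite quantified against sodium nitrite standard curve; % release = found/theoretical NO × 100.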

Escherichia coli = assay: Antibacterial activity against Escherichia coli C-600 after 24 hrs by agar cup diffusion method; type: functional; in short: as §1
Bacillus subtilis = assay: Antibacterial activity against Bacillus subtilis after 24 hrs by agar cup diffusion method; type: functional; in short: as §1
Staphylococcus aureus = assay: Antibacterial activity against Staphylococcus aureus NCTC 6571 after 24 hrs by agar cup diffusion method; type: functional; in short: as §1
Rattus norvegicus [2] = assay: Antiinflammatory activity in albino rat assessed as inhibition of carrageenan-induced paw edema at 100 mg/kg, po administered 30 mins prior to carrageenan challenge measured after 1 hr; type: functional
In short: (§2)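 Male albino rats, 140–150 g, groups of 5, acclimatized 3 days, water only on the last day. Oral dosing in carboxymethylcellulose vehicle 30 min before subplantar 1% carrageenan (0.1 mL) into one hind paw; contralateral paw given saline. Paw thickness by digital plethysmometer at 0–5 h. Percent inhibition from difference between paws, treated versus vehicle control; indomethacin reference; mean ± SEM.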

Rattus norvegicus [3] = assay: Antiinflammatory activity in albino rat assessed as inhibition of carrageenan-induced paw edema at 100 mg/kg, po administered 30 mins prior to carrageenan challenge measured after 2 hrs; type: functional; in short: as §2
Rattus norvegicus [4] = assay: Antiinflammatory activity in albino rat assessed as inhibition of carrageenan-induced paw edema at 100 mg/kg, po administered 30 mins prior to carrageenan challenge measured after 3 hrs; type: functional; in short: as §2
Rattus norvegicus [5] = assay: Antiinflammatory activity in albino rat assessed as inhibition of carrageenan-induced paw edema at 100 mg/kg, po administered 30 mins prior to carrageenan challenge measured after 4 hrs; type: functional; in short: as §2
Rattus norvegicus [6] = assay: Antiinflammatory activity in albino rat assessed as inhibition of carrageenan-induced paw edema at 100 mg/kg, po administered 30 mins prior to carrageenan challenge measured after 5 hrs; type: functional; in short: as §2
Rattus norvegicus [7] = assay: Gastrointestinal toxicity in albino rat assessed as ulcer index at 100 mg/kg, po; type: organism-based; parameters: dose 100 mg/kg, route oral; details: in vivo
In short: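 Rats from the paw edema study killed by ether overdose; stomachs removed, opened and examined for visible lesions. Each lesion scored 0–5 by length (0 none, 1 petechiae, 2 <1 mm, 3 1–2 mm, 4 2–4 mm, 5 >4 mm erosions). Scores summed per rat; group ulcer index is the mean lesion score.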

Rattus norvegicus [8] = assay: Gastrointestinal toxicity in albino rat assessed as incidence of gastric ulceration at 100 mg/kg, po by histopathological study; type: organism-based, Stomach; parameters: dose 100 mg/kg, route oral; details: in vivo
In short: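 Gastric sections dewaxed, rehydrated, stained with haematoxylin 5–7 min, differentiated in 1% HCl in 70% alcohol, stained with 1% eosin 10 min, dehydrated, cleared in xylene, mounted and examined by light microscopy.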

Rattus norvegicus [9] = assay: Gastroprotective activity in albino rat assessed as preventive index at 100 mg/kg, po; type: functional
In short: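 Preventive index = (UI of ulcered group − UI of treated group)/UI of ulcered group × 100. UI from lesion scoring (0–5 by erosion length) of stomachs of rats from the paw edema study.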

MIC (Pseudomonas aeruginosa) | MIC (Escherichia coli; C-600, 24 h) | MIC (Bacillus subtilis) | MIC (Staphylococcus aureus) | MIC (Escherichia coli) | MIC (Staphylococcus aureus; NCTC 6571, 24 h) | Compound | Activity [1] | inhibition in vivo at 100 mg/kg (Rattus norvegicus [2]) | inhibition in vivo at 100 mg/kg (Rattus norvegicus [3]) | inhibition in vivo at 100 mg/kg (Rattus norvegicus [4]) | inhibition in vivo at 100 mg/kg (Rattus norvegicus [5]) | inhibition in vivo at 100 mg/kg (Rattus norvegicus [6]) | UI (Rattus norvegicus [7]) | Activity (Rattus norvegicus [8]) | PI (Rattus norvegicus [9])
93.3 µg/mL (≈ 173 µM) | 64 µg/mL (≈ 119 µM) | 2.45 µg/mL (≈ 4.54 µM) | inactive |  |  | O=C(c1ccccc1)c1c(C(=O)N2CCN(C(=O)CO[N+](=O)[O-])CC2)nn(-c2ccccc2)c1-c1ccccc1 | 13.8% | 45.5% | 30% | 43% | 45.6% | 68.1% | 5.5 | Non-toxic | 76.08%
25.1 µg/mL (≈ 52.5 µM) |  | inactive | inactive | inactive |  | O=C(Nc1ccc(Cl)cc1)c1nn(-c2ccccc2)c(-c2ccccc2)c1C(=O)c1ccccc1 |  | 45.5% | 40% | 35% | 36.5% | 55.9% | 20.3 | Toxic | 
27.2 µg/mL (≈ 54.4 µM) | 1.62 µg/mL (≈ 3.24 µM) | 90.4 µg/mL (≈ 181 µM) | inactive |  |  | C/C(=N\O)c1ccc(NC(=O)c2nn(-c3ccccc3)c(-c3ccccc3)c2C(=O)c2ccccc2)cc1 | 11.6% | 16.4% | 33.3% | 33.3% | 51.5% | 62.3% | 4 |  | 
22.9 µg/mL (≈ 48.4 µM) | 4.5 µg/mL (≈ 9.5 µM) | 43.8 µg/mL (≈ 92.5 µM) | inactive |  |  | COc1ccc(NC(=O)c2nn(-c3ccccc3)c(-c3ccccc3)c2C(=O)c2ccccc2)cc1 |  | 40% | 42.5% | 28.3% | 43% | 52.9% | 33.3 |  | 
10.3 µg/mL (≈ 20.9 µM) | 14.1 µg/mL (≈ 28.6 µM) | 5.82 µg/mL (≈ 11.8 µM) |  |  | 90.4 µg/mL (≈ 183 µM) | O=C(Nc1ccc(Cl)cc1)c1nn(-c2ccccc2)c(-c2ccccc2)c1/C(=N/O)c1ccccc1 | 7.8% | 23.6% | 23.3% | 47.6% | 55.9% | 60.9% | 7.5 | Non-toxic | 
6.04 µg/mL (≈ 12.7 µM) | 24 µg/mL (≈ 50.6 µM) | 47.5 µg/mL (≈ 99.9 µM) | inactive |  |  | O=C(OCCBr)c1nn(-c2ccccc2)c(-c2ccccc2)c1C(=O)c1ccccc1 |  | 25.4% | 28.4% | 30.2% | 41.2% | 52.2% | 11 |  | 
1.29 µg/mL (≈ 3.13 µM) | 7.95 µg/mL (≈ 19.3 µM) | 3.88 µg/mL (≈ 9.41 µM) | inactive |  |  | O=C(OCCO)c1nn(-c2ccccc2)c(-c2ccccc2)c1C(=O)c1ccccc1 |  | 19.7% | 51.5% | 66.4% | 68.6% | 71.7% | 9 |  | 
4.3 µg/mL (≈ 9.4 µM) | 16.1 µg/mL (≈ 35.3 µM) | 33.8 µg/mL (≈ 73.9 µM) | inactive |  |  | Cc1ccc(NC(=O)c2nn(-c3ccccc3)c(-c3ccccc3)c2C(=O)c2ccccc2)cc1 |  | 42.5% | 29.1% | 28.3% | 30.2% | 51.2% | 4 |  | 
30.8 µg/mL (≈ 93 µM) | 1.2 µg/mL (≈ 3.62 µM) | 0.61 µg/mL (≈ 1.84 µM) |  |  | 52.4 µg/mL (≈ 158 µM) | O=C(O)c1cn(C2CC2)c2cc(N3CCNCC3)c(F)cc2c1=O [CIPROFLOXACIN] |  |  |  |  |  |  |  |  | 
84.5 µg/mL (≈ 194 µM) | 1.92 µg/mL (≈ 4.4 µM) | 2.18 µg/mL (≈ 4.99 µM) | inactive |  |  | O=C(c1ccccc1)c1c(C(=O)N2CCNCC2)nn(-c2ccccc2)c1-c1ccccc1 |  | 35% | 41.7% | 28.6% | 51.5% | 66.7% | 23 | Toxic | 
32.4 µg/mL (≈ 66.7 µM) | 39.9 µg/mL (≈ 82.2 µM) | 1.75 µg/mL (≈ 3.6 µM) | inactive |  |  | CC(=O)c1ccc(NC(=O)c2nn(-c3ccccc3)c(-c3ccccc3)c2C(=O)c2ccccc2)cc1 |  | 29.1% | 45.5% | 45% | 47.6% | 61.8% | 11 |  | 

The remaining lines, values behind:

Compound | MIC (Pseudomonas aeruginosa) | MIC (Escherichia coli; C-600, 24 h) | MIC (Bacillus subtilis) | MIC (Staphylococcus aureus) | MIC (Escherichia coli) | MIC (Staphylococcus aureus; NCTC 6571, 24 h) | Activity [1] | inhibition in vivo at 100 mg/kg (Rattus norvegicus [2]) | inhibition in vivo at 100 mg/kg (Rattus norvegicus [3]) | inhibition in vivo at 100 mg/kg (Rattus norvegicus [4]) | inhibition in vivo at 100 mg/kg (Rattus norvegicus [5]) | inhibition in vivo at 100 mg/kg (Rattus norvegicus [6]) | UI (Rattus norvegicus [7]) | Activity (Rattus norvegicus [8]) | PI (Rattus norvegicus [9])
COc1ccc2c(c1)c(CC(=O)O)c(C)n2C(=O)c1ccc(Cl)cc1 [INDOMETHACIN] |  |  |  |  |  |  |  |  |  |  |  |  | 69.5 |  | 
O=C(O)c1ccc(NC(=O)c2nn(-c3ccccc3)c(-c3ccccc3)c2/C(=N/O)c2ccccc2)cc1 | 13.6 µg/mL (≈ 27.1 µM) | 2.8 µg/mL (≈ 5.57 µM) | 29.5 µg/mL (≈ 58.7 µM) |  |  | 50.5 µg/mL (≈ 100 µM) | 9.3% | 45.5% | 45% | 47.6% | 61.8% | 81.2% | 8.5 |  | 
O=C(Nc1ccc(S(=O)(=O)Nc2ncccn2)cc1)c1nn(-c2ccccc2)c(-c2ccccc2)c1C(=O)c1ccccc1 | 44.3 µg/mL (≈ 73.8 µM) |  | 47 µg/mL (≈ 78.3 µM) | inactive | inactive |  |  | 18.2% | 18.2% | 25% | 27% | 41.2% | 9.3 |  | 
O=C(c1ccccc1)c1c(C(=O)N2CCN(C(=O)CCl)CC2)nn(-c2ccccc2)c1-c1ccccc1 | 61.5 µg/mL (≈ 120 µM) | 1.37 µg/mL (≈ 2.67 µM) | 11.2 µg/mL (≈ 21.8 µM) | inactive |  |  |  |  |  |  |  |  |  |  | 
O=C(O)c1ccc(NC(=O)c2nn(-c3ccccc3)c(-c3ccccc3)c2C(=O)c2ccccc2)cc1 | 25.3 µg/mL (≈ 52 µM) | 30.9 µg/mL (≈ 63.4 µM) | 34.8 µg/mL (≈ 71.4 µM) |  |  | 64 µg/mL (≈ 131 µM) |  | 23.6% | 25% | 27% | 41.2% | 46.4% | 17 |  | 
Cc1ccc(NC(=O)c2nn(-c3ccccc3)c(-c3ccccc3)c2/C(=N/O)c2ccccc2)cc1 | 7.99 µg/mL (≈ 16.9 µM) | 28.6 µg/mL (≈ 60.6 µM) | 2.87 µg/mL (≈ 6.07 µM) | inactive |  |  | 10.1% | 12.7% | 20% | 36.5% | 45.6% | 82.6% | 3 |  | 
COc1ccc(NC(=O)c2nn(-c3ccccc3)c(-c3ccccc3)c2/C(=N/O)c2ccccc2)cc1 | 9.7 µg/mL (≈ 19.9 µM) | 2.88 µg/mL (≈ 5.9 µM) | 43.9 µg/mL (≈ 89.8 µM) | inactive |  |  | 8% | 30.9% | 25% | 36.5% | 51.5% | 56.5% | 8.5 |  | 74%
O=C(Nc1ccc(S(=O)(=O)Nc2ncccn2)cc1)c1nn(-c2ccccc2)c(-c2ccccc2)c1/C(=N/O)c1ccccc1 | 23.3 µg/mL (≈ 37.9 µM) | 30.9 µg/mL (≈ 50.1 µM) | 54.7 µg/mL (≈ 88.8 µM) | inactive |  |  | 7.4% | 16.4% | 26.7% | 31.7% | 51.5% | 56.5% | 7.6 |  | 
O=C(O)c1nn(-c2ccccc2)c(-c2ccccc2)c1C(=O)c1ccccc1 | 1.92 µg/mL (≈ 5.21 µM) | 16.1 µg/mL (≈ 43.7 µM) | 10.8 µg/mL (≈ 29.2 µM) | inactive |  |  |  | 32.7% | 35% | 36.5% | 51.5% | 56.6% | 8 |  | 
O=C(OCCO[N+](=O)[O-])c1nn(-c2ccccc2)c(-c2ccccc2)c1C(=O)c1ccccc1 | 11.3 µg/mL (≈ 24.7 µM) | 15.3 µg/mL (≈ 33.4 µM) | 21.7 µg/mL (≈ 47.4 µM) | inactive |  |  | 7.1% | 29.1% | 35% | 47.6% | 58.8% | 71% | 7.5 |  | 
